According to ChEMBL document CHEMBL2390929, “New nitric oxide donating 1,2,4-triazole/oxime hybrids: synthesis, investigation of anti-inflammatory, ulceroginic liability and antiproliferative activities” (Bioorg Med Chem, 2013):

Key:
MDA-MB-468 = test: Cytotoxicity against human MDA-MB-468 cells assessed as cell growth at 10^-5 M after 48 hrs by SRB assay; assay type: functional; conditions: MDA-MB-468, 48 h, read-out: Activity
In short: (§1)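 NCI 60-cell-line primary one-dose screen across nine tumour subpanels. Compound added at a single concentration of 10^-5 M and cultures incubated 48 h. Endpoint was sulforhodamine B protein staining read spectrophotometrically, with growth expressed as percent of untreated control cells.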

Hs-578T = test: Cytotoxicity against human Hs578T cells assessed as cell growth at 10^-5 M after 48 hrs by SRB assay; assay type: functional; conditions: read-out: Activity; in short: as §1
MDA-MB-231 = test: Cytotoxicity against human MDA-MB-231 cells assessed as cell growth at 10^-5 M after 48 hrs by SRB assay; assay type: functional; conditions: MDA-MB-231, 48 h, read-out: Activity; in short: as §1
MCF7 = test: Cytotoxicity against human MCF7 cells assessed as cell growth at 10^-5 M after 48 hrs by SRB assay; assay type: functional; conditions: MCF7, 48 h, read-out: Activity; in short: as §1
SN12C = test: Cytotoxicity against human SN12C cells assessed as cell growth at 10^-5 M after 48 hrs by SRB assay; assay type: functional; conditions: read-out: Activity
In short: (§2)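 NCI-60 one-dose screen across nine tumour subpanels. Each agent added once at 10^-5 M, cultures incubated 48 h. Endpoint is sulforhodamine B protein staining read spectrophotometrically. Output is percent growth of treated cells relative to untreated controls.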

RXF 393 = test: Cytotoxicity against human RXF393 cells assessed as cell growth at 10^-5 M after 48 hrs by SRB assay; assay type: functional; conditions: RXF 393, 48 h, read-out: Activity; in short: as §1
CAKI-1 = test: Cytotoxicity against human CAKI-1 cells assessed as cell growth at 10^-5 M after 48 hrs by SRB assay; assay type: functional; conditions: CAKI-1, 48 h, read-out: Activity; in short: as §1
A498 = test: Cytotoxicity against human A498 cells assessed as cell growth at 10^-5 M after 48 hrs by SRB assay; assay type: functional; conditions: A498, 48 h, read-out: Activity; in short: as §1
OVCAR-4 = test: Cytotoxicity against human OVCAR4 cells assessed as cell growth at 10^-5 M after 48 hrs by SRB assay; assay type: functional; conditions: OVCAR-4, 48 h, read-out: Activity; in short: as §1
OVCAR-3 = test: Cytotoxicity against human OVCAR3 cells assessed as cell growth at 10^-5 M after 48 hrs by SRB assay; assay type: functional; conditions: OVCAR-3, 48 h, read-out: Activity; in short: as §1
IGROV-1 = test: Cytotoxicity against human IGROV1 cells assessed as cell growth at 10^-5 M after 48 hrs by SRB assay; assay type: functional; conditions: IGROV-1, 48 h, read-out: Activity; in short: as §1
UACC-257 = test: Cytotoxicity against human UACC257 cells assessed as cell growth at 10^-5 M after 48 hrs by SRB assay; assay type: functional; conditions: UACC-257, 48 h, read-out: Activity; in short: as §2
SK-MEL-5 = test: Cytotoxicity against human SK-MEL-5 cells assessed as cell growth at 10^-5 M after 48 hrs by SRB assay; assay type: functional; conditions: SK-MEL-5, 48 h, read-out: Activity; in short: as §2
MDA-MB-435 = test: Cytotoxicity against human MDA-MB-435 cells assessed as cell growth at 10^-5 M after 48 hrs by SRB assay; assay type: functional; conditions: MDA-MB-435, 48 h, read-out: Activity; in short: as §1
M14 = test: Cytotoxicity against human M14 cells assessed as cell growth at 10^-5 M after 48 hrs by SRB assay; assay type: functional; conditions: M14, 48 h, read-out: Activity; in short: as §1
LOX IMVI = test: Cytotoxicity against human LOXIMVI cells assessed as cell growth at 10^-5 M after 48 hrs by SRB assay; assay type: functional; conditions: read-out: Activity; in short: as §1
Malme-3M = test: Cytotoxicity against human MALME-3M cells assessed as cell growth at 10^-5 M after 48 hrs by SRB assay; assay type: functional; conditions: read-out: Activity; in short: as §1
SNB-75 = test: Cytotoxicity against human SNB75 cells assessed as cell growth at 10^-5 M after 48 hrs by SRB assay; assay type: functional; conditions: SNB-75, 48 h, read-out: Activity; in short: as §2
SF-539 = test: Cytotoxicity against human SF539 cells assessed as cell growth at 10^-5 M after 48 hrs by SRB assay; assay type: functional; conditions: SF-539, 48 h, read-out: Activity; in short: as §1
SF-268 = test: Cytotoxicity against human SF268 cells assessed as cell growth at 10^-5 M after 48 hrs by SRB assay; assay type: functional; conditions: SF-268, 48 h, read-out: Activity; in short: as §1
SF-295 = test: Cytotoxicity against human SF295 cells assessed as cell growth at 10^-5 M after 48 hrs by SRB assay; assay type: functional; conditions: SF-295, 48 h, read-out: Activity; in short: as §1
HT-29 = test: Cytotoxicity against human HT-29 cells assessed as cell growth at 10^-5 M after 48 hrs by SRB assay; assay type: functional; conditions: HT-29, 48 h, read-out: Activity; in short: as §1
COLO 205 = test: Cytotoxicity against human COLO205 cells assessed as cell growth at 10^-5 M after 48 hrs by SRB assay; assay type: functional; conditions: COLO 205, 48 h, read-out: Activity; in short: as §1
HCC 2998 = test: Cytotoxicity against human HCC2998 cells assessed as cell growth at 10^-5 M after 48 hrs by SRB assay; assay type: functional; conditions: HCC 2998, 48 h, read-out: Activity; in short: as §1
A549 = test: Cytotoxicity against human A549 cells assessed as cell growth at 10^-5 M after 48 hrs by SRB assay; assay type: functional; conditions: A549, 48 h, read-out: Activity; in short: as §1
Rattus norvegicus [1] = test: Antiinflammatory activity in albino rat assessed as inhibition of carrageenan-induced paw edema at 0.28 mmol/kg, po after 5 hrs relative to control; assay type: functional
In short: (§3)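 Adult male albino rats (120–140 g), four per group, fasted 24 h with water allowed. Test agent suspended in 0.5% w/v aqueous CMC and given orally at 0.28 mmol/kg; controls received CMC alone. After 30 min, 0.1 mL fresh 1% carrageenan in saline was injected subplantar into the right hind paw and saline into the left. Paw thickness was measured by Vernier caliper; % inhibition = [(VR−VL)control − (VR−VL)treated]/(VR−VL)control ×100. Mean ± SEM, one-way ANOVA.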

Rattus norvegicus [2] = test: Antiinflammatory activity in albino rat assessed as inhibition of carrageenan-induced paw edema at 0.28 mmol/kg, po after 3 hrs relative to control; assay type: functional; in short: as §3
[3] = Induction of nitric oxide release in phosphate buffer at pH 7.4 at 0.1 mM after 6 hrs by Griess method in presence of 0.5 mM of N-acetylcysteine; assay type: physicochemical; conditions: pH 7.4, 6 h, 100 µM
In short: (§4)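 Compound in DMF diluted to final 10^-4 M in 1:1 50 mM phosphate buffer pH 7.4/MeOH with 5×10^-4 M N-acetylcysteine, 37 °C. Aliquot mixed with Griess reagent, 10 min at room temperature, A546 read. Nitrite quantified against sodium nitrite standards (10–80 nmol/mL); NO expressed as mol/mol. n = 4 reaction mixtures per compound.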

[4] = Induction of nitric oxide release in phosphate buffer at pH 7.4 at 0.1 mM after 4 hrs by Griess method in presence of 0.5 mM of N-acetylcysteine; assay type: physicochemical; conditions: pH 7.4, 4 h, 100 µM; in short: as §4
[5] = Induction of nitric oxide release in phosphate buffer at pH 7.4 at 0.1 mM after 2 hrs by Griess method in presence of 0.5 mM of N-acetylcysteine; assay type: physicochemical; conditions: pH 7.4, 2 h, 100 µM; in short: as §4

SMILES | growth at 10 µM (MDA-MB-468) [%] | growth at 10 µM (Hs-578T) [%] | growth at 10 µM (MDA-MB-231) [%] | growth at 10 µM (MCF7) [%] | growth at 10 µM (SN12C) [%] | growth at 10 µM (RXF 393) [%] | growth at 10 µM (CAKI-1) [%] | growth at 10 µM (A498) [%] | growth at 10 µM (OVCAR-4) [%] | growth at 10 µM (OVCAR-3) [%] | growth at 10 µM (IGROV-1) [%] | growth at 10 µM (UACC-257) [%] | growth at 10 µM (SK-MEL-5) [%] | growth at 10 µM (MDA-MB-435) [%] | growth at 10 µM (M14) [%] | growth at 10 µM (LOX IMVI) [%] | growth at 10 µM (Malme-3M) [%] | growth at 10 µM (SNB-75) [%] | growth at 10 µM (SF-539) [%] | growth at 10 µM (SF-268) [%] | further results
CCn1c(SC/C(=N/O)c2ccccc2)nnc1-c1ccccc1 | 108 | 101 | 94.6 | 112 | 88.5 | 117 | 89 | 69.3 | 85.5 | 121 | 106 | 104 | 100 | 105 | 109 | 104 | 98.7 | 87.8 | 93.7 | 108 | growth at 10 µM (SF-295): 109%; growth at 10 µM (HT-29): 104%; growth at 10 µM (COLO 205): 115%; growth at 10 µM (HCC 2998): 96.6%; growth at 10 µM (A549): 101%; inhibition in vivo at 280 µmol/kg (Rattus norvegicus [1]): 71%; inhibition in vivo at 280 µmol/kg (Rattus norvegicus [2]): 72%; Activity [3]: 0.13 mol/mol; Activity [4]: 0.13 mol/mol; Activity [5]: 0.08 mol/mol
C=CCn1c(SC/C(=N\O)c2ccccc2)nnc1-c1ccc(OC)c(OC)c1 | 105 | 97.3 | 94.4 | 105 | 98.2 | 117 | 90 | 97.4 | 91 | 110 | 97.6 | 102 | 101 | 105 | 123 | 88.2 | 92.5 | 86.9 | 95.6 | 105 | growth at 10 µM (SF-295): 104%; growth at 10 µM (HT-29): 93.5%; growth at 10 µM (COLO 205): 106%; growth at 10 µM (HCC 2998): 100%; growth at 10 µM (A549): 98.1%; inhibition in vivo at 280 µmol/kg (Rattus norvegicus [1]): 69%; inhibition in vivo at 280 µmol/kg (Rattus norvegicus [2]): 58%; Activity [3]: 0.13 mol/mol; Activity [4]: 0.17 mol/mol; Activity [5]: 0.15 mol/mol
COc1cc(-c2nnc(SC/C(=N/O)c3ccccc3)n2-c2ccccc2)cc(OC)c1OC | 119 | 103 | 93.7 | 101 | 95.8 | 105 | 79 | 98.4 | 84.8 | 114 | 99 | 102 | 84.6 | 104 | 108 | 91.7 | 95.3 | 84.5 | 102 | 114 | growth at 10 µM (SF-295): 93.1%; growth at 10 µM (HT-29): 99.5%; growth at 10 µM (COLO 205): 108%; growth at 10 µM (HCC 2998): 108%; growth at 10 µM (A549): 94.7%; inhibition in vivo at 280 µmol/kg (Rattus norvegicus [1]): 68%; inhibition in vivo at 280 µmol/kg (Rattus norvegicus [2]): 64%; Activity [3]: 0.15 mol/mol; Activity [4]: 0.14 mol/mol; Activity [5]: 0.11 mol/mol
